Assays:
Format in all cases: functional
[1] = test system: HT-29; experiment: Cytostatic activity against human HT-29 cells
In short: (§1)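 NCI-60 human tumor cell line screen run by the US National Cancer Institute under the NIH Developmental Therapeutics Program protocol. A single-dose prescreen at 10 µM came first. Selected compounds then went into the 5-dose assay. Cytostatic activity is reported as GI50 (µM).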

[2] = test system: Hs-578T; experiment: Cytostatic activity against human Hs 578T cells; in short: as §1
[3] = test system: UO-31; experiment: Cytostatic activity against human UO31 cells
In short: (§2)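 Human tumour cell lines from the NCI-60 panel, tested at the US National Cancer Institute under the NIH Developmental Therapeutics Program protocol. A single-dose prescreen at 10 µM came first. Selected compounds then went to a 5-dose assay, which gave GI50 and TGI values in µM.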

[4] = test system: Malme-3M; experiment: Cytostatic activity against human MALME-3M cells; in short: as §1
[5] = test system: UACC-257; experiment: Cytostatic activity against human UACC257 cells; in short: as §2
[6] = test system: SNB-75; experiment: Cytostatic activity against human SNB75 cells; in short: as §2
[7] = test system: NCI-H522; experiment: Cytostatic activity against human NCI-H522 cells; in short: as §1
[8] = test system: NCI-H460; experiment: Cytostatic activity against human NCI-H460 cells; in short: as §1
[9] = test system: IGROV-1; experiment: Cytostatic activity against human IGROV1 cells; in short: as §1
[10] = test system: OVCAR-3; experiment: Cytostatic activity against human OVCAR3 cells; in short: as §1
[11] = test system: M14; experiment: Cytostatic activity against human M14 cells; in short: as §1
[12] = test system: SF-268; experiment: Cytostatic activity against human SF268 cells; in short: as §1
[13] = test system: UACC-62; experiment: Cytostatic activity against human UACC62 cells; in short: as §2
[14] = test system: U-251; experiment: Cytostatic activity against human U251 cells; in short: as §2
[15] = test system: MDA-MB-231; experiment: Cytostatic activity against human MDA-MB-231/ATCC cells; in short: as §1
[16] = test system: MDA-MB-435; experiment: Cytostatic activity against human MDA-MB-435 cells; in short: as §1

Row | GI50 [1] | GI50 [7] | GI50 [8] | GI50 [10] | GI50 [14] | GI50 [15] | GI50 [16] | SMILES | GI50 [2] | GI50 [3] | GI50 [4] | GI50 [5] | GI50 [6] | GI50 [9] | GI50 [11] | GI50 [12] | GI50 [13]
1 | 1820 nM | 1020 nM | 2140 nM | 1700 nM |  |  |  | N=C(NO)NS(=O)(=O)c1cc(-c2nc(-c3ccc(Cl)cc3)no2)c(Cl)cc1SCc1ccc2c(c1)OCO2 | 2690 nM | 1910 nM | 2630 nM | 1910 nM | 1740 nM | 2140 nM | 1860 nM | 1820 nM | 1700 nM
2 | 2000 nM | 1290 nM | 2040 nM | 1700 nM |  |  |  | N=C(NO)NS(=O)(=O)c1cc(-c2nc(-c3ccccc3)no2)c(Cl)cc1SCc1ccc2c(c1)OCO2 | 2630 nM | 1660 nM | 2190 nM | 2000 nM | 1550 nM | 2570 nM | 1910 nM | 1910 nM | 1820 nM

Further lines, the molecule ahead of its results:

Row | SMILES | GI50 [1] | GI50 [7] | GI50 [8] | GI50 [10] | GI50 [14] | GI50 [15] | GI50 [16] | GI50 [2] | GI50 [3] | GI50 [4] | GI50 [5] | GI50 [6] | GI50 [9] | GI50 [11] | GI50 [12] | GI50 [13]
3 | COc1cc(CSc2cc(Cl)c(-c3nnc(-c4ccccc4)s3)cc2S(=O)(=O)NC(=N)NO)cc(OC)c1OC | 4170 nM | 2040 nM | 3240 nM | 2190 nM |  |  |  | 3310 nM | 3980 nM | 3090 nM | 6030 nM | 1860 nM | 3720 nM | 4070 nM | 2400 nM | 3240 nM
4 | N=C(NO)NS(=O)(=O)c1cc(-c2nc(-c3ccccc3)cs2)c(Cl)cc1SCc1ccc2c(c1)OCO2 |  |  |  |  | 1950 nM | 2340 nM | 2000 nM |  |  |  |  |  | 2820 nM |  | 1860 nM | 2140 nM
5 | COc1cc(CSc2cc(Cl)c(-c3nnc(-c4ccc(Cl)cc4)s3)cc2S(=O)(=O)NC(=N)NO)cc(OC)c1OC | 6760 nM | 8910 nM | 34700 nM | 10200 nM |  |  |  | 8130 nM | 44700 nM | 97700 nM | 26300 nM | 25700 nM | 58900 nM | 40700 nM | 9550 nM | 16200 nM
